One series deals with Liver. As to the kind of experiment: Ratio drug uptake in liver to harderian gland of C57BL6 mouse at 10 mg/kg, po measured 6 hrs post dose. It is filed as ADME, organism-based. Set-up: dose 10 mg/kg, route oral. To be noted: in vivo. In a few lines:
(§1)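 Single oral dose of 10 mg/kg in 0.5% methylcellulose to fed C57BL6 mice (n = 2). Animals sacrificed 6 h post dose. Plasma, liver, skin and Harderian gland collected. Tissues homogenized in MeCN/water with internal standard and drug quantified by LC-MS against a standard curve made in blank plasma. Concentration ratio calculated.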

A further series concerns the target T1, Stearoyl-CoA desaturase (Homo sapiens, UniProt O00767).
T1 sequence (O00767 whole entry): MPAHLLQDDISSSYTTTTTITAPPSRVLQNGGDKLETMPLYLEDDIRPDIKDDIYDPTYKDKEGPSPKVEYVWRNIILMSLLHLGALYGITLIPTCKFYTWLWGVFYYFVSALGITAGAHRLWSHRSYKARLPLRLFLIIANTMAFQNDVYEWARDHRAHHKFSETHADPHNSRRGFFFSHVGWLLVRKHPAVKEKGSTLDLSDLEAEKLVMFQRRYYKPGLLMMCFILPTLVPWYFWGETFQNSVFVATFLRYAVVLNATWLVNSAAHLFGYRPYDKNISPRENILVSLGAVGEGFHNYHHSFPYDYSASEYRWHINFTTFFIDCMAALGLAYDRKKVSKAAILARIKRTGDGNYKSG
As to the kind of experiment: Inhibition of SCD-1 activity in organic anion transporting polypeptides-deficient human HepG2 cells assessed as reduction in [I-14C] stearoyl CoA desaturation by scintillation counting. It is filed as cell-based.

In series [1] the target is T2, Acyl-CoA desaturase 1 (Rattus norvegicus, UniProt P07308).
T2 sequence (P07308 whole entry): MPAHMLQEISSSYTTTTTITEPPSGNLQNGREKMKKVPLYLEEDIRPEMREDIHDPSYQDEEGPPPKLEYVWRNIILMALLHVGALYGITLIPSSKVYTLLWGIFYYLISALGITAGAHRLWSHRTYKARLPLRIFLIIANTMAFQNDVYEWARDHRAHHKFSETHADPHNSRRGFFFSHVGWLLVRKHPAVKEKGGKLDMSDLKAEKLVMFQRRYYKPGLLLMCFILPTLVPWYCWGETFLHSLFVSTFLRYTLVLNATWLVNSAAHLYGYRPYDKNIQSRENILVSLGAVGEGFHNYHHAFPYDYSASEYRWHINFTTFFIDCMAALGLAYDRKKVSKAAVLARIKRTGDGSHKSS
As to the kind of experiment: Inhibition of SCD-1 activity in Sprague-Dawley rat Hepatocytes expressing organic anion transporting polypeptides assessed as reduction in [I-14C] […] desaturation by scintillation counting. It is filed as cell-based, Hepatocyte. The procedure, abridged: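 Rat hepatocytes (4 × 10^6 cells/mL) were preincubated with compound for 15 min at 37 °C/5% CO2. 14C-stearic acid (final 0.5 μCi/mL) was then added for 1 h with shaking. Cells were washed, hydrolyzed in 2N NaOH at 75 °C for 1 h, acidified and extracted. Radiolabeled oleic and stearic acids were quantified by HPLC with flow scintillation detection. Mean of at least n = 3.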

A short description of series [2]: Ratio drug uptake in liver to plasma of C57BL6 mouse at 10 mg/kg, po measured 6 hrs post dose. It is filed as ADME, organism-based. The settings on record: liver and plasma. More on the design: dose 10 mg/kg, route oral. The procedure, abridged:
as §1

In another series the test system is HepG2. As to the kind of experiment: Ratio IC50 for SCD-1 activity in organic anion transporting polypeptides-deficient human HepG2 cells to IC50 for SCD-1 activity in Sprague-Dawley rat Hepatocytes expressing organic anion transporting polypeptides. It is filed as cell-based. The procedure, abridged: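 Cellular SCD IC50s measured in human HepG2 cells (lacking active OATPs) and in rat hepatocytes (active OATPs). Hepatocytes preincubated with compound for 15 min at 37 °C, then given 14C-stearic acid (final 0.5 μCi/ml) for 1 h with shaking. Lipids hydrolysed in 2N NaOH at 75 °C, acidified and extracted. Radiolabelled oleic and stearic acid resolved by HPLC with flow scintillation detection. Mean of at least n = 3. HepG2 IC50 divided by hepatocyte IC50.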

The target of series [3] is T2, Acyl-CoA desaturase 1. As to the kind of experiment: Inhibition of SCD-1 activity in Sprague-Dawley rat microsome assessed as reduction in [I-14C] stearoyl CoA desaturation by scintillation counting. It is filed as microsomes.
Series [4] concerns Mus musculus. As to the kind of experiment: Inhibition of SCD activity in liver of diet-induced obese C57BL6 mouse assessed as reduction in desaturation induces at 30 mg/kg, po BID. More on the design: dose 30 mg/kg. It is filed as functional, organism-based.
Series [5] has as its system Mus musculus. As to the kind of experiment: Antidiabetic activity in diet-induced obese C57BL6 mouse assessed as reduction in body weight gain at 30 mg/kg, po BID. It is filed as functional, organism-based. Set-up: dose 30 mg/kg.
The nature of series [6]: Clearance in fasted C57BL6 mouse at 2 mg/kg, iv and 10 mg/kg, po BID. It is filed as ADME, organism-based. To be noted: in vivo. In a few lines:
(§2)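 Fasted male C57BL6 mice received 2 mg/kg IV and 10 mg/kg PO. For the reference compound, IV was given as a solution in 60% PEG-200 and PO as a suspension in 1% methocel. Plasma levels were measured by LC-MS/MS. Values are the mean of n = 3 animals.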

Series [7] in a line: AUC in plasma of fasted C57BL6 mouse at 2 mg/kg, iv and 10 mg/kg, po BID. It is filed as ADME, organism-based. The procedure, abridged: as §2
Series [8] in a line: Cmax in plasma of fasted C57BL6 mouse at 2 mg/kg, iv and 10 mg/kg, po BID. It is filed as ADME, organism-based. The procedure, abridged:
as §2

A short description of series [9]: Oral bioavailability in C57BL6 mouse at 10 mg/kg BID. To be noted: in vivo, in the assay text read “10 mg/kg” for “10 mg/kg BID”. It is filed as ADME, organism-based. In a few lines: (§3)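 Fasted male C57BL6 mice given 2 mg/kg IV and 10 mg/kg PO. Plasma drug levels measured by LC-MS/MS, mean of n = 3 animals, and PK parameters derived from these.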
A short description of series [10]: Half life in fasted C57BL6 mouse at 2 mg/kg, iv and 10 mg/kg, po BID. It is filed as ADME, organism-based. To be noted: in vivo. The procedure, abridged:
as §2

A short description of series [11]: Volume of distribution in fasted C57BL6 mouse at 2 mg/kg, iv and 10 mg/kg, po BID. It is filed as ADME, organism-based. To be noted: in vivo. In a few lines:
as §3

Molecules are shown by their SMILES. Activity calls are given as the source filed them. The calls are words filed in the database; no cut-off is given here. Some results are limits rather than exact numbers.

Regarding `FC(F)(F)c1ccccc1OC1CCN(c2nnc(-c3nn[nH]n3)s2)CC1`, in the series on Liver, the Ratio amounted to 330. Besides, the figures for the IC50 at Stearoyl-CoA desaturase, on Acyl-CoA desaturase 1 [1] and on Acyl-CoA desaturase 1 [3] were over 50000 nM, 3470 nM and 276 nM, respectively. Moreover, the Kp at 6 h in [2] was 15. The Ratio IC50 in the series on HepG2 was over 14.

In the case of `O=C(O)Cn1nnc(-c2nnc(N3CCC(Oc4cc(F)ccc4Br)CC3)s2)n1`, the Ratio in the series on Liver was found to be 40. Besides, the IC50 on Stearoyl-CoA desaturase worked out at 904 nM; on Acyl-CoA desaturase 1 [1] it was 189 nM; on Acyl-CoA desaturase 1 [3] it was 7 nM. Further, the inhibition entry in the series with Mus musculus [4] is “Active”. Besides, the Ratio IC50 in the series with HepG2 came out at 5. In addition, the result in the series on Mus musculus [5] was inactive.

Regarding `O=C([O-])Cn1nnc(-c2cc(N3CCC(Oc4cc(F)ccc4Br)CC3)no2)n1.[Na+]`, the clearance in series [6] is 41 mL/min/kg. The compound also came in with an AUC in [7] of 1 µM·h. This compound yielded a Cmax in [8] of 400 nM. Also, the bioavailability in series [9] is 12%. Moreover, in series [10], the half-life was 42 min. Also, the Vd in series [11] turned out to be 1 L/kg.

By IC50 is commonly meant the concentration needed to halve the response being measured. As a reminder, the Kp is the ratio of the level in a tissue or fluid to that in plasma or blood. In general, AUC refers to the area under the concentration-time curve, a measure of exposure. A lower AUC goes with less exposure. What is called Cmax is the peak of the concentration-time curve. What is called bioavailability is dose-corrected exposure relative to a reference, in per cent. Read a high bioavailability as good availability. One may read the half-life as how long it takes for the measured level to halve. Read a high half-life as slow decline.

The record behind these values is ChEMBL document CHEMBL2150952 (J Med Chem, 2011).
